PubChem BioAssay
Activity calls are given as the source filed them.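 The calls were made as follows, unless noted: active = visually confirmed hit in the image check and inhibition above 20%; inconclusive = visually confirmed hit but inhibition not above 20%; inactive = no visual hit in the image check.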

Columns and labels:
[1] = inhibitors of TNFa-induced NFkB p65 translocation, primary screen, imaging, HUVEC, MLSMR starter and 10KST1 sets (AID 438;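 active = inhibition above 20% together with a positive visual image hit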;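 also: compound added about 3h40 before a 20 min TNFalpha stimulation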;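 as to inhibition: signal is the nuclear over cytoplasmic p65 intensity ratio per well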); details: HUVEC TNFa-induced p65 nuclear translocation; cell count: measured here: nuclei count (cytotoxicity indicator), at 2.08 µM; inhibition: at 2 µM, stronger effect = higher value, 0% TNFa-plus-vehicle, 100% no-TNFa wells
[2] = endothelial E-selectin expression blockers – imaging, HUVEC, immunofluorescence, MLSMR starter and 10KST1 sets, primary screen (AID 487); details: HUVEC TNFalpha-induced E-selectin immunofluorescence imaging, at 2 µM; inhibition: stronger effect = higher value; nuclei count: measured here: cell number, toxicity;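 as to inhibition: signal is fraction of cell area covered by stained E-selectin grains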;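 as to nuclei count: 100% = median nuclei count of all wells on the same plate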
[3] = Primary imaging screen for DUSP6 inhibitors that restore phospho-Erk in transfected HeLa cells, chemical complementation (AID 609;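 active = compounds giving at least 50% inhibition in the cell-based MKP-3 phosphatase rescue imaging test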;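 as to inhibition: phospho-Erk level distribution per well compared with pooled transfected vehicle control wells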); details: HeLa MKP-3 transfected, phospho-Erk imaging KS statistic, at 10 µM, cells stimulated with TPA for 15 min
[4] = target: Dual specificity protein phosphatase 6 (Homo sapiens) (UniProt Q16828); test: as above; details: HeLa MKP-3 transfected, phospho-Erk imaging KS statistic; at 10 µM; stronger effect = higher value; cells stimulated with TPA for 15 min
Chain of Dual specificity protein phosphatase 6 (Homo sapiens) (Q16828 whole entry, looked up): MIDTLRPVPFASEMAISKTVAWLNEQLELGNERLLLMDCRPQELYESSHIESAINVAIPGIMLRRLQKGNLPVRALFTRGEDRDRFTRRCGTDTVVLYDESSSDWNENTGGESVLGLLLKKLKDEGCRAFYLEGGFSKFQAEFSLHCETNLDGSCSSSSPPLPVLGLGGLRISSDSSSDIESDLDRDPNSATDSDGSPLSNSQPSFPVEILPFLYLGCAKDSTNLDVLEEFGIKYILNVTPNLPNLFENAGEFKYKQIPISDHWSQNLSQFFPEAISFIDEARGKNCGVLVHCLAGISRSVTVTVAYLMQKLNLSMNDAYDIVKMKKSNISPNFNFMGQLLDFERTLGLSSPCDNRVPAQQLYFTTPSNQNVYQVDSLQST

[5] = target: Voltage-gated potassium channel subunit beta-2 (Rattus norvegicus) (UniProt P62483); test: inhibitors of rat Kvbeta2 reductase activity – biochemical, NADPH fluorescence, primary screen (AID 622;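 active = fluorescence slope higher than the sample average by over 3 SD, cut at about -0.22 in these data, passing the limit was not always enough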;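 also: slope of raw intensity against log time taken from 70 to 1610 s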); details: recombinant KvBeta, 4-cyanobenzaldehyde reduction, at 10 µM, stronger effect = higher value
Chain of Voltage-gated potassium channel subunit beta-2 (Rattus norvegicus) (P62483 whole entry, looked up): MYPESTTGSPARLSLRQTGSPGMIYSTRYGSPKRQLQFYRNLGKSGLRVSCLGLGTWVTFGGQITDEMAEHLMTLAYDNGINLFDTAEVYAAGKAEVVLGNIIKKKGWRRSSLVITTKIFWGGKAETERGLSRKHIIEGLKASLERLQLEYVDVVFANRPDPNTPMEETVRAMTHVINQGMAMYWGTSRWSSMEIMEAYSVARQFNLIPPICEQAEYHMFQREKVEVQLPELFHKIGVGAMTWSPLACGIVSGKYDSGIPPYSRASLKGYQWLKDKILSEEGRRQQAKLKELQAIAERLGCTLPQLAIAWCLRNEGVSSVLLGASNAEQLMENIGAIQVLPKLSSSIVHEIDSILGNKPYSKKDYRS

[6] = target: Voltage-gated potassium channel subunit beta-2 (Rattus norvegicus) (UniProt P62483); test: enhancers of rat Kvbeta2 NADPH turnover – biochemical, NADPH fluorescence, primary screen (AID 623;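 active = NADPH fluorescence slope more negative than the mean of all samples by about 3 SD, 99.7% confidence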;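 also: fluorescence intensity change per second fitted from 20 to 320 s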); details: Recombinant KvBeta, NADPH fluorescence decrease slope, 10 min; at 10 µM; stronger effect = lower value
[7] = target: Alpha-2C adrenergic receptor (Homo sapiens) (UniProt P18825); test: compounds altering alpha2C-coupled GIRK flux – cell-based, HEK293 alpha2C/GIRK1/2, thallium flux, primary screen (AID 624;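 active = fluorescence slope after compound addition differing from the mean of all screened samples at 99.7% confidence, in either direction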;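 also: slope of fluorescence ratio to pre-addition baseline per second over 15 to 24 s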); details: thallium flux BTC fluorescence, at 10 µM, actives lie on both sides
Chain of Alpha-2C adrenergic receptor (Homo sapiens) (P18825 whole entry, looked up): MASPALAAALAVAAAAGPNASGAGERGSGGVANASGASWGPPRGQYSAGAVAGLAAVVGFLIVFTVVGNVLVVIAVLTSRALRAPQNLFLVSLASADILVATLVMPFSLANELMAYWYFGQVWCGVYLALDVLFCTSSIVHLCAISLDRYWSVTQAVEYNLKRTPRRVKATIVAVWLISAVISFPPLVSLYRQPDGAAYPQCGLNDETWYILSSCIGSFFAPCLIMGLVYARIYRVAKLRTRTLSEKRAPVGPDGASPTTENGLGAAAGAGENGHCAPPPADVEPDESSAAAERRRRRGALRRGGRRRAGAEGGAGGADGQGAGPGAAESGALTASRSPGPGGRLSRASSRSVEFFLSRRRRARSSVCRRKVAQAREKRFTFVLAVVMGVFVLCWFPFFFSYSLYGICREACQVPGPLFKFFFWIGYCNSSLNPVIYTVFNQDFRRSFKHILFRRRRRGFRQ

[8] = inhibitors of larval lipid processing in zebrafish, primary screen, whole organism, PED6 fluorescence, gall bladder and intestine (AID 686;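 active = a full or partial loss of lipid-probe fluorescence in the fish gall bladder, intestine or both, judged by eye; inactive = no fluorescence loss, or compound toxic to the fish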;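 also: larvae 5 to 7 days old with five fish per well; signal comes from phospholipase A2 cleavage of quenched PED6 carried via bile; overnight exposure to compound and PED6 before scoring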); details: Zebrafish larvae PED6 lipid processing, fluorescence scoring; screened at 20 µM (by protocol)
Procedure, shortened: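 Doses: 20 µM single dose. Test system: live zebrafish larvae aged 5-7 days, whole organism. Quantity: five larvae per well. Measured by: By-eye fluorescence microscopy. Reagent: ingested quenched lipid PED6 at 100 nM. Read-out: visual per-well fluorescence inhibition score. Times: overnight exposure of larvae to compound plus PED6.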

[9] = loss of swimming-algae plug formation – whole organism, Chlamydomonas reinhardtii, WT vs cilia-less mutant, absorbance, 96-well, primary screen (AID 463189;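 active = inhibition at or above 50% relative to wild type and mutant plate controls; inactive = inhibition below 50%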;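 also: 0% = wild type cc124 cells in DMSO and 100% = ciliumless bld1 mutant cells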); details: Chlamydomonas reinhardtii gravitaxis, OD600 absorbance, 2 days; at 10 µM; stronger effect = higher value
[10] = measured here: cell density z-score
[11] = measured here: nuclear c-Myc green intensity z-score
[12] = measured here: nuclear pErk red intensity z-score, stronger effect = higher value

| Compound | cell count [1] | inhibition [1] | inhibition [2] | nuclei count [2] [%] | z-score [3, 10] | z-score [3, 11] | z-score [3, 12] | inhibition [4] | fluorescence slope [5] | NADPH fluorescence slope [6] | slope [7] | outcome [8] | inhibition [9] |
| --- | --- | --- | --- | --- | --- | --- | --- | --- | --- | --- | --- | --- | --- |
| CCN(CC)CCNc1nc2c(c(=O)[nH]c(=O)n2C)n1CCOc1ccccc1 | 501 | -1.2% (inactive) | -206% (inactive) | 135 | 0.0299 | -1.12 | -0.109 | 12.3% (inactive) | -0.534 (inactive) | -4.4e-05 (inactive) | 0.00521 (inactive) | inactive | 0.39% (inactive) |
| CCCSc1nc(N2CCCC2)c2c(c1C#N)CC(C)(C)OC2 | 521 | -7.7% (inactive) | -153% (inactive) | 173 | 1.7 | -1.87 | -0.14 | 36.9% (inactive) | -0.322 (inactive) | 4.6e-06 (inactive) | 0.00655 (inactive) | inactive | 9.15% (inactive) |
| N#Cc1ccc(-c2ccco2)nc1SCC(=O)c1ccc(Cl)cc1 | 431 | 0% (inactive) | -80.7% (inactive) | 138 | -1.49 | -0.417 | 1.23 | 7.83% (inactive) | -0.288 (inactive) | -2.9e-05 (inactive) | 0.00718 (inactive) | inactive | -1.61% (inactive) |
| O=C1c2ccccc2C(=O)C1c1ccc2ccccc2n1 | 336 | -17.4% (inactive) | -56% (inactive) | 109 | -0.111 | -0.223 | 0.575 | -7.28% (inactive) | -0.43 (inactive) | -2.4e-05 (inactive) | 0.00379 (inactive) | inactive | -14.2% (inactive) |
| COc1ccc(-c2cc(=O)[nH]c(=O)[nH]2)cc1 | 636 | -16% (inactive) | -269% (inactive) | 186 | -0.456 | 0.584 | 0.91 | 3.66% (inactive) | -0.466 (inactive) | -0.000273 (inactive) | 0.00552 (inactive) | inactive | -6.46% (inactive) |
| CCOc1cccc(C2C(C#N)=C(N)Oc3cc(C)oc(=O)c32)c1OCC (stereo not drawn) | 362 | -24.9% (inactive) | -67.3% (inactive) | 143 | 0.354 | -0.768 | 1.02 | 8.76% (inactive) | -0.441 (inactive) | -0.000143 (inactive) | 0.00434 (inactive) | inactive | 10.1% (inactive) |
| COc1cccc(C2/C(=C(/O)c3ccc(C)cc3)C(=O)C(=O)N2Cc2ccco2)c1 (stereo not drawn) | 552 | -6.3% (inactive) | -20% (inactive) | 123 | 0.537 | 0.655 | -1.35 | 4.72% (inactive) | -0.512 (inactive) | -5.6e-05 (inactive) | 0.00539 (inactive) | inactive | 15.2% (inactive) |
| Cc1csc2nc(CSc3nc4ccccc4o3)cn12 | 402 | -8.4% (inactive) | -53.8% (inactive) | 108 | 0.0403 | 1.14 | -0.0493 | 3.56% (inactive) | -0.545 (inactive) | -5.7e-05 (inactive) | 0.00434 (inactive) | inactive | 5.29% (inactive) |
| Cc1nc(-c2c(-c3ccc(O)cc3O)noc2C(F)(F)F)cs1 | 518 | -18.3% (inactive) | -135% (inactive) | 163 | 0.818 | -0.387 | 0.0899 | 20.2% (inactive) | -0.468 (inactive) | -0.000226 (inactive) | 0.00467 (inactive) | inactive | 20.1% (inactive) |
| Cc1oc2cc(O)cc(C)c2c(=O)c1-c1cnn(-c2ccccc2)c1 | 578 | -1.3% (inactive) | -189% (inactive) | 149 | 0.4 | 1.63 | 0.0441 | 15.9% (inactive) | -0.509 (inactive) | -5.7e-05 (inactive) | 0.00468 (inactive) | inactive | 20.5% (inactive) |
| OC1(c2cccc(C(F)(F)F)c2)CCN(c2ncnc3c2[nH]c2ccccc23)CC1 | 447 | -2.9% (inactive) | -95% (inactive) | 165 | -0.506 | 1.11 | -2.96 | 34.7% (inactive) | -0.454 (inactive) | -5.6e-05 (inactive) | 0.0037 (inactive) | inactive | 19.3% (inactive) |
| CCOc1ccc(C2=Nn3c(nnc3-c3cccnc3)SC2)cc1 | 732 | 1.2% (inactive) | -49.1% (inactive) | 186 | -0.574 | 2.33 | 0.047 | -9.66% (inactive) | -0.414 (inactive) | -0.000128 (inactive) | 0.00953 (inactive) | inactive | 8.58% (inactive) |
| COc1ccccc1N1CCN(CCCCOc2ccc(F)cc2)CC1 | 461 | -6.8% (inactive) | -62.1% (inactive) | 116 | 1.12 | -0.735 | -0.613 | 26.6% (inactive) | -0.52 (inactive) | -3.7e-05 (inactive) | 0.00493 (inactive) | inactive | 9.82% (inactive) |
| CC(C)OC(=O)c1sc2nc3c(cc2c1N)C(=O)CCC3 | 334 | -8% (inactive) | -109% (inactive) | 159 | 1.59 | -1.25 | -0.674 | 9.42% (inactive) | -0.403 (inactive) | -9.2e-05 (inactive) | 0.0073 (inactive) | inactive | -4.23% (inactive) |
| CN(C)S(=O)(=O)Nc1ccc(NS(=O)(=O)N(C)C)c(S(=O)(=O)c2ccccc2)c1 | 341 | -11.9% (inactive) | -131% (inactive) | 99.4 | -0.765 | 0.48 | -2.08 | 7.73% (inactive) | -0.495 (inactive) | -0.000114 (inactive) | 0.00381 (inactive) | inactive | -7.02% (inactive) |
| COc1ccc(N2C(=O)CN=C2Nc2nc(C)cc(C)n2)cc1 | 570 | -16.6% (inactive) | -179% (inactive) | 144 | 1.15 | -0.727 | 0.0405 | 1.98% (inactive) | -0.509 (inactive) | -6.2e-05 (inactive) | 0.00444 (inactive) | inactive | 0.296% (inactive) |
| COc1ccc(/C(O)=C2\C(=O)C(=O)N(CCN3CCOCC3)C2c2ccccc2OC)cc1 (stereo not drawn) | 562 | -10.5% (inactive) | -38.1% (inactive) | 164 | 1.03 | -1.74 | 0.476 | -7.86% (inactive) | -0.486 (inactive) | -2.2e-05 (inactive) | 0.00695 (inactive) | inactive | -2.72% (inactive) |
| CCCOc1ccc(CSC(CC(=O)O)C(=O)O)cc1 (stereo not drawn) | 542 | 1.4% (inactive) | -21% (inactive) | 124 | 1.34 | -1.26 | -1.51 | -3.5% (inactive) | -0.332 (inactive) | 1.3e-05 (inactive) | 0.00503 (inactive) | inactive | 15.7% (inactive) |
| O=C(N(c1ccccc1)c1ccccc1)n1ccnc1 | 543 | -15.7% (inactive) | -71.5% (inactive) | 169 | -1.35 | -0.0585 | 1.08 | -11.5% (inactive) | -0.487 (inactive) | -5.7e-05 (inactive) | 0.00471 (inactive) | inactive | -0.901% (inactive) |
| COC(=O)c1n[nH]c2ccccc12 | 323 | 0.5% (inactive) | -157% (inactive) | 119 | -0.132 | 0.244 | -1.14 | -0.624% (inactive) | -0.287 (inactive) | -1.1e-05 (inactive) | 0.00523 (inactive) | inactive | 17.4% (inactive) |
| Cc1c(NS(=O)(=O)c2cccc3nsnc23)c(=O)n(-c2ccccc2)n1C | 549 | -1.1% (inactive) | -51.8% (inactive) | 154 | 0.537 | 0.599 | -0.221 | -6.06% (inactive) | -0.499 (inactive) | -3.8e-05 (inactive) | 0.00709 (inactive) | inactive | -6.26% (inactive) |
